The results in this text go back to PubChem BioAssay.

The nature of experiment [1]: inhibitors of TNFa-induced NFkB p65 translocation, primary screen, imaging, HUVEC, MLSMR starter and 10KST1 sets (AID 438;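 active = inhibition above 20% together with a positive visual image hit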;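 also: compound added about 3h40 before a 20 min TNFalpha stimulation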;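 as to inhibition: signal is the nuclear over cytoplasmic p65 intensity ratio per well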). To be noted: HUVEC TNFa-induced p65 nuclear translocation; cell count: measured here: nuclei count (cytotoxicity indicator), at 2.08 µM; inhibition: at 2 µM, stronger effect = higher value, 0% TNFa-plus-vehicle, 100% no-TNFa wells.
Experiment [2] in a line: inhibitors of mutant huntingtin aggregation, primary screen, imaging, exon1htt(103Q)mCFP cells, high-content imaging (AID 483;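 active = visual image review flags a hit and inhibition of aggregation exceeds 20%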;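 also: compound exposure lasted 3 days before fixation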;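 as to nuclei count: percent of the per-plate median nuclei count of sample wells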). To be noted: exon1htt(103Q)mCFP cell line, aggregate imaging, at 2 µM; inhibition of aggregation: stronger effect = higher value; nuclei count: measured here: cell count, toxicity.
The nature of experiment [3]: inhibitors of E-selectin induction by TNFa, primary screen, imaging, HUVEC, immunofluorescence, MLSMR starter and 10KST1 sets (AID 487;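 active = visually confirmed hit in the image check and inhibition above 20%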;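 as to inhibition: signal is fraction of cell area covered by stained E-selectin grains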;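 as to nuclei count: 100% = median nuclei count of all wells on the same plate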). To be noted: HUVEC TNFalpha-induced E-selectin immunofluorescence imaging, at 2 µM; inhibition: stronger effect = higher value; nuclei count: measured here: cell number, toxicity.
In experiment [4] the target is Voltage-gated potassium channel subunit beta-2 (Rattus norvegicus) (UniProt P62483). Nature of the experiment: KvBeta enzyme negative modulators, primary screen, biochemical, NADPH fluorescence (AID 622;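 active = fluorescence slope higher than the sample average by over 3 SD, cut at about -0.22 in these data, passing the limit was not always enough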;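 also: slope of raw intensity against log time taken from 70 to 1610 s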). To be noted: recombinant KvBeta, 4-cyanobenzaldehyde reduction, at 10 µM, stronger effect = higher value.
Sequence of Voltage-gated potassium channel subunit beta-2 (Rattus norvegicus) (P62483 whole entry, looked up): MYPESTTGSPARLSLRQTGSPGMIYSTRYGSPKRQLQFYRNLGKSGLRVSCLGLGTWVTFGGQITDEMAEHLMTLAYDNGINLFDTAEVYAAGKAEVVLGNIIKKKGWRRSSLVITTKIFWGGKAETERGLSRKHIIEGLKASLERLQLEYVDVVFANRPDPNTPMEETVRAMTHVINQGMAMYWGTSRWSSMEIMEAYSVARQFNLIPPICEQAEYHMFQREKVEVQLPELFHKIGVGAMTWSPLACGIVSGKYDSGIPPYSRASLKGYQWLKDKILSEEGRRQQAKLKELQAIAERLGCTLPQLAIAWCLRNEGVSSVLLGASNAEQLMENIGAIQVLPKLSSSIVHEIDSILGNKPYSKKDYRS
For experiment [5] the target is unchanged. Nature of the experiment: KvBeta positive modulators, primary screen, biochemical, NADPH fluorescence (AID 623;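 active = NADPH fluorescence slope more negative than the mean of all samples by about 3 SD, 99.7% confidence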;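 also: fluorescence intensity change per second fitted from 20 to 320 s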). To be noted: Recombinant KvBeta, NADPH fluorescence decrease slope, 10 min; at 10 µM; stronger effect = lower value.
Experiment [6] has as its target Muscarinic acetylcholine receptor M4 (Homo sapiens) (UniProt P08173). Nature of the experiment: compounds altering M4/GIRK thallium flux, either direction, primary screen, M4 allosteric agonist project, cell-based, HEK293 M4/GIRK, BTC-AM (AID 625;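 active = fluorescence slope after compound addition differing from the mean of all tested samples at 99.7% confidence, mostly higher but some lower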;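 also: thallium influx through GIRK channels coupled to M4 in HEK293 cells with BTC-AM dye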). The conditions noted are these: at 10 µM, actives lie on both sides. The essentials:
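Material – HEK293 cells with M4 receptor and GIRK channels · Buffer or medium – pH 7.3 thallium assay buffer · Doses – one dose, 10 µM final · Timing – cells overnight at 37 °C, BTC-AM loading 1 h, reads 2 min total · Measured by – kinetic fluorescence with BTC-AM dye · Controls – carbachol and DMSO controls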

Experiment [7] can be described thus: inhibitors of Sendai virus-induced IRF3 signaling, primary screen, TLR/RLR signaling modifier project, cell-based, Sendai virus stimulus, luciferase, 10K MLSCN set (AID 602276).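 Also: firefly luciferase from ISG56 promoter only with Renilla not read in this screen; 0% = Sendai virus plus DMSO and 100% = medium plus DMSO without virus.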 The conditions noted are these: HEK293 RL24 IRF3 luciferase reporter, at 10 µM, stronger effect = higher value.
Experiment [8] in a line: inhibitors of poly I:C-induced TLR3 signaling, primary screen, cell-based, poly I:C stimulus, luciferase, 10K MLSCN set (AID 602277;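 active = inhibition of the reporter signal at or above 50%; inactive = inhibition below 50%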). The conditions noted are these: HEK293-TLR3 RL24 IRF3 luciferase reporter, at 10 µM, stronger effect = higher value. Background: In a reporter assay the amount or activity of a reporter protein is the signal.

Active and inactive are the calls of the source.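 The calls were made as follows, unless noted: active = inhibition at or above 50% at 10 µM; inactive = inhibition below 50%.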

Sequence of Muscarinic acetylcholine receptor M4 (Homo sapiens) (P08173 whole entry, looked up): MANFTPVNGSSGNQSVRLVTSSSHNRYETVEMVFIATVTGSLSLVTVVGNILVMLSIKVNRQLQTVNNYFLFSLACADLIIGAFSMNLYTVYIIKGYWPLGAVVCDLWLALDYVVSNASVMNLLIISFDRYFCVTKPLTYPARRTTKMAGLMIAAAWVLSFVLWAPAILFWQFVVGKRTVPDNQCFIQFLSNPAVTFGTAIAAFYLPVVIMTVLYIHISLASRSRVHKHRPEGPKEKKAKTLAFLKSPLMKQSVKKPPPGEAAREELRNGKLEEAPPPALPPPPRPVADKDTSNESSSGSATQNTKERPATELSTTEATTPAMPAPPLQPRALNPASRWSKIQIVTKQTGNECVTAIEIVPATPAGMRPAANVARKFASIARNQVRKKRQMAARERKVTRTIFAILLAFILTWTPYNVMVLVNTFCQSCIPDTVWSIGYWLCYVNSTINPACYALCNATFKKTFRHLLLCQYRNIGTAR

The term inhibition denotes the relative decrease from the control value, in per cent. As to `CC(C)C1N=C2c3ccccc3N=C(SCC(=O)NCCc3ccc(S(N)(=O)=O)cc3)N2C1=O` (centres undefined), in experiment [1], the cell count was 566. The inhibition in experiment [1] was -3.4% (inactive); in experiment [3] it was -121% (inactive); in experiment [7], 22% (inactive); in experiment [8], 22% (inactive). The inhibition of aggregation in experiment [2] was 7.3% (inactive). Moreover, the nuclei count in experiment [2] stood at 60.1%; in experiment [3], 110%. In addition, the fluorescence slope is -0.598 (inactive) in experiment [4] and 0.00596 (inactive) in experiment [6]. Besides, in experiment [5], the NADPH fluorescence slope is -3.3e-05 (inactive).
Turning to `CCOC(=O)Cn1nnnc1CN(Cc1ccc(OC)cc1)Cc1cc2cc(C)cc(C)c2[nH]c1=O`, the cell count in experiment [1] amounted to 614. Also, the inhibition in experiment [1] is 6.2% (inactive); in experiment [3] it was -50.4% (inactive); in experiment [7], -8.1% (inactive); in experiment [8] it was -1.09% (inactive). Besides, in experiment [2], the inhibition of aggregation is -1.3% (inactive). Moreover, the nuclei count in experiment [2] and in experiment [3] was 117% throughout. The fluorescence slope is -0.595 (inactive) in experiment [4] and 0.00531 (inactive) in experiment [6]. Moreover, in experiment [5], the NADPH fluorescence slope is -3.9e-05 (inactive).
For the molecule `Cc1nc2cc(NC(=O)N3CC4(C)CC3CC(C)(C)C4)ccc2n1C` (centres undefined), the cell count in experiment [1] is 657. For the same molecule, the inhibition in experiment [1] is 2.1% (inactive); in experiment [3], 11.9% (inactive); in experiment [7], -4.69% (inactive); in experiment [8], 16.4% (inactive). Besides, in experiment [2], the inhibition of aggregation was 6.5% (inactive). For the same molecule, the nuclei count in experiment [2] turned out to be 104%; in experiment [3], 105%. The values for the fluorescence slope in experiment [4] and in experiment [6] were -0.484 (inactive) and 0.00526 (inactive), respectively. For the same molecule, the NADPH fluorescence slope in experiment [5] is -8.2e-05 (inactive).
With `CN1CCN(C(=O)CN(Cc2ccc(Cl)cc2)S(C)(=O)=O)CC1`, in experiment [1], the cell count was 242. Moreover, the inhibition in experiment [1] was -2.8% (inactive); in experiment [3], -25% (inactive); in experiment [7], 18% (inactive); in experiment [8] it was 19.4% (inactive). Further, the inhibition of aggregation in experiment [2] is 6.8% (inactive). Also, the nuclei count in experiment [2] came out at 92%; in experiment [3], 110%. Also, the values for the fluorescence slope in experiment [4] and in experiment [6] were -0.535 (inactive) and 0.00447 (inactive), respectively. Besides, the NADPH fluorescence slope in experiment [5] was 9.7e-06 (inactive).
Consider `O=C(CN1C(=O)CC(c2ccccc2)=Nc2ccccc21)NCc1ccco1`, for which the cell count in experiment [1] is 255. Besides, the inhibition is -21.4% (inactive) in experiment [1], 27.6% (inactive) in experiment [3], 17.2% (inactive) in experiment [7] and 18.1% (inactive) in experiment [8]. Besides, the inhibition of aggregation in experiment [2] is 6.1% (inactive). Also, the nuclei count turned out to be 74% in experiment [2] and 77.1% in experiment [3]. The fluorescence slope in experiment [4] is -0.546 (inactive); in experiment [6], 0.00578 (inactive). Moreover, the NADPH fluorescence slope in experiment [5] is -4.6e-05 (inactive).
Turning to `CCOC(=O)CSc1nc2ccccc2c(=O)n1NC(=O)c1ccccc1`, in experiment [1], the cell count is 472. Moreover, the inhibition in experiment [1] is -5.7% (inactive); in experiment [3], 10.7% (inactive); in experiment [7], 1.47% (inactive); in experiment [8], -19.8% (inactive). Moreover, in experiment [2], the inhibition of aggregation is -2% (inactive). Besides, the nuclei count in experiment [2] was found to be 119%; in experiment [3], 92.2%. The fluorescence slope is -0.445 (inactive) in experiment [4] and 0.00551 (inactive) in experiment [6]. The NADPH fluorescence slope in experiment [5] was 3.6e-06 (inactive).
For the molecule `CSc1nc(N2CCOCC2)c2c(c1C#N)CCCCC2`, the cell count in experiment [1] was 690. Besides, the inhibition was -11.9% (inactive) in experiment [1], -4.6% (inactive) in experiment [3], 23% (inactive) in experiment [7] and 27.5% (inactive) in experiment [8]. In addition, the inhibition of aggregation in experiment [2] is -18.9% (inactive). For the same molecule, the nuclei count in experiment [2] worked out at 117%; in experiment [3], 111%. Further, the results for the fluorescence slope in experiment [4] and in experiment [6] were -0.579 (inactive) and 0.00519 (inactive), respectively. In experiment [5], the NADPH fluorescence slope was 2.1e-05 (inactive).
As to `CCOc1cc(C)c(Cl)cc1S(=O)(=O)N(C)C`, in experiment [1], the cell count came to 682. Further, the inhibition is -14.7% (inactive) in experiment [1], -5.4% (inactive) in experiment [3], 20.4% (inactive) in experiment [7] and 22.4% (inactive) in experiment [8]. In addition, in experiment [2], the inhibition of aggregation is -26.4% (inactive). Also, the nuclei count in experiment [2] is 113%; in experiment [3], 99.4%. Also, the fluorescence slope is -0.565 (inactive) in experiment [4] and 0.00578 (inactive) in experiment [6]. Further, the NADPH fluorescence slope in experiment [5] was -5.1e-05 (inactive).
`CCc1nnc(NC(=O)CSc2nc3ccccc3s2)s1`: in experiment [1], the cell count amounted to 604. Moreover, the inhibition was 7.1% (inactive) in experiment [1], -44% (inactive) in experiment [3], 11.9% (inactive) in experiment [7] and 12.6% (inactive) in experiment [8]. Besides, the inhibition of aggregation in experiment [2] was -5.7% (inactive). The nuclei count in experiment [2] amounted to 100%; in experiment [3] it was 112%. The values for the fluorescence slope in experiment [4] and in experiment [6] were -0.472 (inactive) and 0.00516 (inactive), respectively. Also, the NADPH fluorescence slope in experiment [5] was -5.3e-05 (inactive).
Regarding `CC(CN1CCOCC1)(NS(=O)(=O)c1ccccc1)c1ccccc1` (centres undefined), the cell count in experiment [1] worked out at 460. Also, the inhibition is -12% (inactive) in experiment [1], 8% (inactive) in experiment [3], 4.38% (inactive) in experiment [7] and 7.26% (inactive) in experiment [8]. The inhibition of aggregation in experiment [2] is 10.4% (inactive). Besides, the nuclei count in experiment [2] was 85.8%; in experiment [3] it was 111%. For the same molecule, the fluorescence slope in experiment [4] was -0.576 (inactive); in experiment [6], 0.00534 (inactive). Further, the NADPH fluorescence slope in experiment [5] was -4.5e-06 (inactive).
In the case of `O=C(c1ccc(Cl)cc1)N(Cc1cccs1)C1CCS(=O)(=O)C1` (centres undefined), the cell count in experiment [1] amounted to 376. The inhibition in experiment [1] was 0.4% (inactive); in experiment [3] it was -33.8% (inactive); in experiment [7] it was -5.62% (inactive); in experiment [8], -0.322% (inactive). For the same molecule, the inhibition of aggregation in experiment [2] is -20.1% (inactive). The figures for the nuclei count in experiment [2] and in experiment [3] were 110% and 112%, respectively. The fluorescence slope in experiment [4] is -0.555 (inactive); in experiment [6], 0.00385 (inactive). Besides, the NADPH fluorescence slope in experiment [5] was -9.2e-05 (inactive).
As to `N#Cc1c(SCC(=O)N2CCOCC2)nsc1SCC(=O)N1CCOCC1`, in experiment [1], the cell count amounted to 398. The inhibition in experiment [1] is -8.5% (inactive); in experiment [3] it was -45% (inactive); in experiment [7], 3.35% (inactive); in experiment [8], 4.99% (inactive). Also, the inhibition of aggregation in experiment [2] was -6.4% (inactive). The figures for the nuclei count in experiment [2] and in experiment [3] were 99.1% and 117%, respectively. The fluorescence slope is -0.565 (inactive) in experiment [4] and 0.0058 (inactive) in experiment [6]. Besides, the NADPH fluorescence slope in experiment [5] is -2.7e-05 (inactive).
Consider `C=C(C)Cn1c(SCC)nc2ccccc2c1=O`, for which, in experiment [1], the cell count worked out at 399. The inhibition is -5% (inactive) in experiment [1], -26.7% (inactive) in experiment [3], 9.69% (inactive) in experiment [7] and 22.7% (inactive) in experiment [8]. For the same molecule, in experiment [2], the inhibition of aggregation was 13.5% (inactive). Moreover, the nuclei count in experiment [2] turned out to be 98.7%; in experiment [3], 94.5%. For the same molecule, the fluorescence slope in experiment [4] was -0.454 (inactive); in experiment [6], 0.0055 (inactive). In addition, the NADPH fluorescence slope in experiment [5] was -0.000357 (inactive).
`COc1ccc(C2C(C(=O)c3sc(C)nc3C)=C(O)C(=O)N2CCN2CCOCC2)cc1` (centres undefined): in experiment [1], the cell count worked out at 438. The inhibition was 4.5% (inactive) in experiment [1], 31.3% (inactive) in experiment [3], 4% (inactive) in experiment [7] and 1.15% (inactive) in experiment [8]. Besides, in experiment [2], the inhibition of aggregation was 0.7% (inactive). Also, the nuclei count was found to be 107% in experiment [2] and 84.8% in experiment [3]. The values for the fluorescence slope in experiment [4] and in experiment [6] were -0.531 (inactive) and 0.00651 (inactive), respectively. Also, in experiment [5], the NADPH fluorescence slope was -5.5e-05 (inactive).
